Screening results from PubChem.
DDE Tn7 FP inh = disrupts Tn7 cyclic peptide binding to fibrin D-Dimer-E complex | AID 720508 | FP displacement of FITC-Tn7 peptide from fibrin DD(E); 0% = median of compound wells per plate | 370,000 compounds, 0.13% hits | P02675 | inhibition, % at 8.3 µM;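 active means inhibition above the mean of compounds falling within the control limits plus 3 SD of them, cut at about 14% in these data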;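 further: 0% = plate median of compound wells and 100% = 10 µM Aha-Tn7 peptide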
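Test system – human fibrin DD(E) · Times – 10 min preincubation, 3 h with tracer, room temperature · Detection – fluorescence polarization of the labelled Tn7 tracer · Measure – percent inhibition normalized to high-control wells · Benchmarks – high control wells with 10 µM unlabelled Aha-Tn7 peptide (full inhibition) · Repeats – singlicate testing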
CAL PDZ FP-1 = human CAL PDZ-peptide interaction inhibition. Q9HD26. purified CAL PDZ, TMR-peptide fluorescence polarization, 1 h. inhibition, % at 20 µM. 330,000 compounds, 0.02% hits. AID 504414;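 active means highest replicate inhibition of at least 40%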;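 further: plate controls were DMSO neutral control wells for no effect and unlabeled competitor peptide control wells for full effect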
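Material: tagged CAL PDZ protein CerCALP, purified; buffer or medium: sodium phosphate/NaCl buffer pH 7.4 with TCEP, IgG, Thesit; also added: fluorescent TMR peptide probe; schedule: 1 h incubation at room temperature before polarization reading; technique: fluorescence polarization from S- and P-plane intensities, G-factor corrected; control set: unlabelled peptide and DMSO controls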
GRK2 aptamer HTS = blocks RNA aptamer binding to human GRK2 | inhibition of aptamer binding, % at 10 µM | P25098 | 330,000 compounds, 0.59% hits | bead flow cytometry, FAM-aptamer displacement from GRK2;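 active means inhibition of aptamer binding above 40%, roughly 3 SD of noise, on plates passing a quality check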;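 further: median bead fluorescence of bound FAM aptamer so fluorescent compounds give negative values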
Target sequence (P25098 whole entry, looked up): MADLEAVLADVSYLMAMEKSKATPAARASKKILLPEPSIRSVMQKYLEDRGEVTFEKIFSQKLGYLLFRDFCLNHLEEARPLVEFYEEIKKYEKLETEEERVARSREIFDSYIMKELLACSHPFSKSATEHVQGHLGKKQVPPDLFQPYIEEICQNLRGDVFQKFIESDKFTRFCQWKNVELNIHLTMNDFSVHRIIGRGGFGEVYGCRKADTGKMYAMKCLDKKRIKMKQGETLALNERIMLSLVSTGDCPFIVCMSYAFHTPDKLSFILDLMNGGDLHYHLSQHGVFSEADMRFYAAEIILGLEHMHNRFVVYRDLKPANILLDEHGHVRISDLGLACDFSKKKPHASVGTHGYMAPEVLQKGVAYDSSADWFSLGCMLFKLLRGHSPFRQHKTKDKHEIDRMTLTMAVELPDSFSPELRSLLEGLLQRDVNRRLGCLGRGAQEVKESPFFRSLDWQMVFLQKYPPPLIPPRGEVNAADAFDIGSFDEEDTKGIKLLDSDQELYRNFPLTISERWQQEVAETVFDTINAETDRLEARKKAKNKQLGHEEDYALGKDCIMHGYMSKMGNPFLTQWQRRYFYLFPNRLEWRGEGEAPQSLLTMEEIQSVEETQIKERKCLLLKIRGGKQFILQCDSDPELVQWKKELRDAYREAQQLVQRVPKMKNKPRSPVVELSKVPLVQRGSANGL
CAL PDZ FP-2 = blocks peptide binding to the human CAL PDZ domain; Q9HD26; purified CAL PDZ, TMR-peptide fluorescence polarization, 1 h; inhibition, % at 24.9 µM; 300,000 compounds, 0.92% hits;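 active means mean inhibition of at least 30% with at least half of replicates also reaching 30%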;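 further: 0% = DMSO neutral control and 100% = excess unlabeled competitor peptide PRC23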
ARNT TACC3 PPI = disruptors of human ARNT/TACC3 interaction; 390,000 compounds, 0.66% hits; inhibition, % at 9.99 µM; AlphaScreen His-ARNT PAS-B/GST-TACC3 binding, luminescence; TACC3 fragment carries E629A point mutation; Q9Y6A5;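 active means mean inhibition of replicates at least 50% and at least half of replicates each reaching 50%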;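 further: 0% = complete ARNT plus TACC3 wells and 100% = ARNT alone without TACC3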
Tn6 DDE FP = disrupts Tn6 cyclic peptide binding to fibrin D-Dimer-E complex; P02675; Fibrin DD(E) TRITC-Tn6 fluorescence polarization displacement; inhibition, % at 8.3 µM; 370,000 compounds, 0.21% hits; AID 720509;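 active means inhibition above a per-campaign cutoff: mean of compounds within control limits plus 3 SD, cut at about 15% in these data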;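 further: 0% = median of all compound wells on the plate and 100% = blocking peptide control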
The depositor's hits bear a star; . = no result shown; + = active, no number. An excerpt weighted towards active compounds, which were near 1.8% of everything screened.

SMILES | DDE Tn7 FP inh | CAL PDZ FP-1 | GRK2 aptamer HTS | CAL PDZ FP-2 | ARNT TACC3 PPI | Tn6 DDE FP
CC(C)(C)[C@H]1COC(=O)[C@H](NC(=O)OCC2c3ccccc3-c3ccccc32)C/C=C\C[C@@H](CC(=O)N[C@H](CO)Cc2ccccc2)C(=O)N1 | -2 | -1 | 97* | -3 | 1 | 1
S=c1[nH]nc(-c2ccccn2)n1/N=C/c1ccc(Cl)cc1 | 8 | 1 | 1 | 2 | 77* | -2
CC(=O)N1c2ccc(S(=O)(=O)N3CCC(C(=O)Nc4cccc(Cl)c4)CC3)cc2CC1C (stereo not given) | -5 | -2 | 85* | -3 | -11 | -2
Cc1ccc(S(=O)(=O)N2C(=O)CCC2C(=O)O/N=C(\N)c2cccc([N+](=O)[O-])c2)cc1 (stereo not given) | -1 | 0 | 0 | 4 | 4 | 3
COc1ccc(NC(=S)N(CCCN2CCN(C)CC2)Cc2cccs2)cc1 | 4 | 0 | 5 | . | 85* | 3
NC(=O)NC(=O)CC1S/C(=N/N=C2\CSC(=O)N2)NC1=O (stereo not given) | 7 | -1 | 0 | 0 | 53* | 8
Cc1ccc2nc(COC(=O)c3ccc(Cl)nc3)cc(=O)n2c1 | -7 | 0 | 3 | 46* | 0 | -5
COc1ccc(C2=NS(=O)(=O)N(C)C(C(=O)Nc3ccc(F)cc3F)=C2)cc1 | -2 | -1 | 2 | . | 5 | -3
CC1(C)CC(=O)C(C=NCCN2CCNC2=O)=C(O)C1 | 5 | 0 | 3 | 52* | -9 | -5
Cc1cc(N)n(-c2ccc(S(N)(=O)=O)cc2[N+](=O)[O-])n1 | 7 | -1 | 1 | 76* | 1 | 8
CCCCOc1ccc(Cl)cc1CSc1n[nH]c(C)n1 | 1 | 0 | 0 | -9 | -9 | 6
CC(NNC(=S)N1CCN(c2ccccn2)CC1)c1nccc2ccccc12 (stereo not given) | 4 | -1 | . | -2 | 63* | -1
O=C(NC1CCCCC1)C1c2ccccc2OCC(=O)N1Cc1ccccc1 (stereo not given) | -2 | . | . | . | . | 8
CC1(CC(=O)N/N=C/c2cc(Br)c(O)cc2O)OCCO1 | 2 | -2 | 0 | -4 | 75* | 6
CO[C@H]1CN(C)C(=O)c2cc(NC(C)=O)ccc2OC[C@@H](C)N(S(C)(=O)=O)C[C@@H]1C | . | . | . | . | -2 | .
O=C(CCC(=O)c1ccccc1)Nc1ccccc1OC(F)F | 4 | -1 | 1 | 33* | -7 | 1
O=C(NC1CCCCC1)C12CC3CC(C1)CC(n1cncn1)(C3)C2 | 1 | -1 | 0 | -4 | -7 | 4
Cc1cc(C(=O)NNC(=O)c2ccc(C(F)(F)F)cc2)no1 | -4 | 0 | 0 | 60* | -4 | 3
Cc1ccc(C)c(N2CCN(S(=O)(=O)c3ccc(-c4ccc(=O)[nH]n4)o3)CC2)c1 | 4 | -1 | 0 | 44* | -5 | 1
CC(C)n1c(=S)[nH]c2c1c(=O)[nH]c(=O)n2C | 2 | -2 | 2 | 43* | 1 | -9
COc1cccc(S(=O)(=O)N[C@H]2C=C[C@H](CC(=O)NC3CCC3)O[C@@H]2CO)c1 | . | . | . | . | -6 | .
COc1ccc(C#Cc2ccc3c(c2)[C@H]2[C@H](CCN2S(=O)(=O)c2cccc(OC)c2)[C@H](CO)N3C)cc1 | . | . | . | . | -3 | .
Cc1ccc(/C=N/NC(=O)CSc2nnc(-c3ccccc3)n2-c2ccc(Cl)cc2)o1 | 1 | -1 | 16 | 70* | 1 | -8
Cc1cccc(C(=O)NC(=S)Nc2cccc3nc(C)ccc23)c1 | -2 | -3 | 0 | 2 | -12 | 0
C/C=C/c1ccc([C@@H]2[C@@H](CO)N3CCCCN(S(=O)(=O)c4cccc(C)c4)C[C@H]23)cc1 | . | . | . | . | -5 | .
SMILES | DDE Tn7 FP inh | CAL PDZ FP-1 | GRK2 aptamer HTS | CAL PDZ FP-2 | ARNT TACC3 PPI | Tn6 DDE FP
COc1cc(NC(=O)C2CC(=O)N(CCc3ccccc3)C2)cc(OC)c1 (stereo not given) | 1 | -3 | 0 | 4 | 1 | -4
O=C(Nc1ccc(NC(=O)c2cccs2)cc1)c1cccnc1 | 6 | 1 | 0 | -2 | -8 | -2
CC1CCN(C(=O)COC(=O)/C=C/c2ccco2)CC1 | -6 | -5 | 51* | 3 | -7 | 1
Cc1ccc(S(=O)(=O)Nc2ccc3c(c2)C(=O)N([C@@H](C)CO)C[C@@H](C)[C@H](CN(C)C(=O)Nc2ccc4c(c2)OCO4)OCCCC[C@@H](C)O3)cc1 | . | . | . | . | 4 | .
CN(CC(=O)Nc1ccc(F)cc1)C(=O)c1cc(-c2ccco2)nc2ccccc12 | -8 | 0 | 8 | . | 0 | 9
Cc1ccc([N+](=O)[O-])c(OCCN2CCCCCC2)c1 | 2 | -1 | 0 | 57* | 5 | 2
O=C(c1cc(-c2ccc(Cl)cc2Cl)on1)N1CCCC1 | -2 | -2 | 0 | 35* | -2 | -1
COc1ccc(NC(=O)COC(=O)Cc2coc3cc(OC)ccc23)c(OC)c1 | -4 | 0 | 0 | -10 | -6 | 8
O=C(C[C@H]1CC[C@@H]2[C@H](COC[C@@H](O)CN2C(=O)C2CC2)O1)NCc1ccncc1 | . | . | . | . | -8 | .
C[C@@H]1CN([C@H](C)CO)S(=O)(=O)c2ccc(-c3ccc(C(=O)N(C)C)cc3)cc2O[C@@H]1CN(C)Cc1ccc2c(c1)OCO2 | . | . | . | . | 3 | .
CCOc1ccc(C(C(=O)NCC2CCCO2)N(Cc2ccccc2)C(=O)c2snc(C(N)=O)c2N)cc1 (stereo not given) | 1 | 0 | 0 | 88* | 0 | -2
C=CCN=c1scc(-c2ccccc2)n1/N=C/c1ccccn1 | -6 | 0 | 2 | -2 | 47* | 2
Cc1ccnc(NC(=O)CNC(=O)c2sc3ccccc3c2Cl)c1 | -2 | 0 | 2 | -7 | -14 | -8
O=[N+]([O-])c1ccc2nc(-c3ccncc3)[nH]c2c1 | 2 | -2 | 3 | + | 1 | -5
O=C(Nc1nnc(-c2ccncc2)o1)c1ccccc1F | -4 | 0 | 3 | -3 | 1 | -1
O=c1[nH]ncc2c3ccccc3n(Cc3ccccc3)c12 | 5 | -2 | 1 | -1 | -1 | 1
COc1ccccc1Oc1coc2c(CN3CCOCC3)c(O)ccc2c1=O | 2 | . | 2 | -12 | -4 | -2
COc1ccc(N2C(=O)CC(c3ccc(OC(C)C)cc3)C2=O)cc1 (stereo not given) | -7 | 0 | 1 | . | 1 | 1
CSc1nc(NCCOCCO)c2sc3nc(-c4ccco4)c4c(c3c2n1)CCC4 | -9 | 0 | 2 | 66* | -32 | -7
Cc1ccc(O)c(/C=N/NC(=O)CN2CCCC2)c1 | -3 | -1 | 0 | -4 | 66* | -2
CN1[C@H](C(=O)NC2Cc3ccccc3C2)[C@@H](CO)[C@@H]2Cn3c(ccc(-c4ccncc4)c3=O)[C@@H]21 | . | . | . | . | 1 | .
Nc1[nH]nc2nc3ccccc3cc12 | -8 | 0 | 4 | 47* | 4 | 2
CC(=O)NC(Cc1cccc(C)c1)C(=O)NC1CCN(S(=O)(=O)c2ccccc2)CC1 (stereo not given) | -3 | -1 | 1 | 49* | 0 | -10
